Reference: publication PMC6468299 (Nucleic Acids Research, 2019)
Read-outs that look alike come from different tables or passages of the source. Marks after values point to notes of the source that are not given here. Values belong to the molecule of their own block, whether it stands above or below them.

What was measured:
[1] = In vitro metabolism of 2′-F-monomers in human liver S9; format: in vitro ADME; settings: 10 μM, human liver S9 1 mg/ml, 37°C, 1 h
Caki-1 (kidney) = assay: Cytotoxicity, sulforhodamine B assay, Caki-1; format: cell-based, human; settings: day 11
Outline: (§1)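 Cells were grown 1 week in glucose- or galactose-containing medium, then seeded in 96-well plates. iCell cardiomyocytes were seeded on gelatin-coated plates and grown 5 days. Test compounds in 1:1 ethanol:water were added at each media change on days 0, 3, 7 and 10 (four doses), at up to 250 μM. Final ethanol was 2.5% at 250 μM and 1% otherwise. Total protein was read by sulforhodamine B on day 11. CC50 was fitted from triplicates.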

COLO 205 (intestine) = assay: Cytotoxicity, sulforhodamine B assay, COLO 205; format: cell-based, human; settings: day 11
Outline: as §1

SNB-78 (CNS) = assay: Cytotoxicity, sulforhodamine B assay, SNB-78; format: cell-based, human; settings: for CC50: day 11
Outline: as §1

HepG2 (liver) = assay: Cytotoxicity, sulforhodamine B assay, HepG2; format: cell-based, human; settings: day 11, four doses
Outline: as §1

SkMC (muscle) = assay: Cytotoxicity, sulforhodamine B assay, SkMC; format: cell-based, human; settings: SkMC, day 11
Outline: as §1

Molt-4 (blood) = assay: Cytotoxicity, sulforhodamine B assay, Molt-4; format: cell-based, human; settings: day 11
Outline: as §1

[2] = format: in vivo, Sprague Dawley rats; settings: single 30 mg/kg sc; for amount excreted in bile: rat bile collected over 168 h; for amount excreted in urine: rat urine collected over 168 h
Outline: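 Rats (3 male, 3 female) received a single subcutaneous 30 mg/kg dose of test GalNAc–siRNA. Liver, kidney, heart, plasma, urine and bile were sampled, with urine and bile collected over 168 h. Samples were ACN/water-precipitated, dried and dephosphorylated with calf intestinal alkaline phosphatase (pH 8.0, 37°C, 1 h). 2′-F-nucleosides were quantified by LC-MS/MS against matrix standards ([…]). Values are group means.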

[3] = test system: mitochondrial DNA (MT-CO1); assay: Mitochondrial DNA quantification by qPCR; format: cell-based, human; settings: across all cell lines, at ≤4 μM, day 11
Outline: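 Cells were treated as in the 11-day, four-dose cytotoxicity protocol in glucose or galactose medium. DNA was then quantified by TaqMan qPCR, with nuclear DNA measured using a succinate dehydrogenase-specific probe.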

[4] = Cytotoxicity, sulforhodamine B assay, Caki-1; format: cell-based, human; settings: human, Caki-1 cells (kidney), day 11
Outline: as §1

[5] = Cytotoxicity, sulforhodamine B assay, COLO 205; format: cell-based, human; settings: human, COLO 205 cells (intestine), day 11
Outline: as §1

[6] = Cytotoxicity, sulforhodamine B assay, SNB-78; format: cell-based, human; settings: human, SNB-78 cells (CNS), day 11
Outline: as §1

[7] = Cytotoxicity, sulforhodamine B assay, HepG2; format: cell-based, human; settings: human, HepG2 cells (liver), day 11, four doses
Outline: as §1

[8] = Cytotoxicity, sulforhodamine B assay, iCell cardiomyocytes; format: cell-based; settings: human, iCell cardiomyocytes (heart)
Outline: as §1

[9] = Cytotoxicity, sulforhodamine B assay, SkMC; format: cell-based, human; settings: human, SkMC cells (muscle), CC50, SkMC, day 11
Outline: as §1

[10] = Cytotoxicity, sulforhodamine B assay, Molt-4; format: cell-based, human; settings: human, Molt-4 cells (blood), day 11
Outline: as §1

[11] = test system: human cellular polymerases; settings: cited from earlier work

metabolic fate of 2′-F-nucleoside [1]: stable | amount excreted in bile ([2]; ALN-TTRSC02 (ESC)): <0.0004* μg | amount excreted in bile ([2]; revusiran (STC)): 0.042 µg | % dose excreted in bile ([2]; rat bile over 168 h, ALN-TTRSC02 (ESC)): <0.0003* % dose | Cmax ([2]; rat heart, ALN-TTRSC02 (ESC)): < 500 nM | Cmax ([2]; rat heart, revusiran (STC)): < 500 nM | Cmax ([2]; rat kidney, ALN-TTRSC02 (ESC)): < 500 nM | AUClast ([2]; rat kidney, revusiran (STC)): 150 µM·h | Cmax ([2]; rat kidney, revusiran (STC)): 2600 nM | t1/2 (elimination half-life) ([2]; rat kidney, revusiran (STC)): 46.9 h | tmax ([2]; rat kidney, revusiran (STC)): 16 h | AUClast ([2]; rat liver, ALN-TTRSC02 (ESC)): 138 µM·h | tmax ([2]; rat liver, ALN-TTRSC02 (ESC)): 48 h | Cmax ([2]; rat liver, monomer liberated from ALN-TTRSC02 (ESC)): 1700 nM | Cmax ([2]; rat liver, monomer liberated from revusiran (STC)): 10800 nM | AUClast ([2]; rat liver, revusiran (STC)): 722 µM·h | tmax ([2]; rat liver, revusiran (STC)): 36 h | Cmax ([2]; rat plasma, ALN-TTRSC02 (ESC)): < 30 nM | Cmax ([2]; rat plasma, revusiran (STC)): < 30 nM | amount excreted in urine ([2]; ALN-TTRSC02 (ESC)): <0.003* μg | amount excreted in urine ([2]; revusiran (STC)): 1.3 µg | % dose excreted in urine ([2]; rat urine over 168 h, ALN-TTRSC02 (ESC)): <0.002* % dose
SMILES: Nc1nc2c(ncn2[C@@H]2O[C@H](CO)[C@@H](O)[C@H]2F)c(=O)[nH]1 [2′-F-G, 2′-F-guanosine]
CC50 (Caki-1 (kidney); Caki-1, Galactose media): 30 µM | CC50 (Caki-1 (kidney); Caki-1, Glucose media): 32 µM | CC50 (COLO 205 (intestine); COLO 205, Galactose media): 22 µM | CC50 (COLO 205 (intestine); COLO 205, Glucose media): 19 µM | decrease of CC50 in galactose compared to glucose media (SNB-78 (CNS); SNB-78): 2–10 fold | CC50 (SNB-78 (CNS); SNB-78, Galactose media): 12 µM | CC50 (SNB-78 (CNS); SNB-78, Glucose media): 35 µM | CC50 (HepG2 (liver); HepG2, Galactose media): 112 µM | CC50 (HepG2 (liver); HepG2, Glucose media): 115 µM | CC50 (SkMC (muscle); Galactose media): 110 µM | CC50 (SkMC (muscle); Glucose media): 127 µM | CC50 (Molt-4 (blood); Molt-4, Galactose media): 12 µM | CC50 (Molt-4 (blood); Molt-4, Glucose media): 15 µM

reduction in mitochondrial DNA synthesis [3]: 70–80%
SMILES: Nc1ccn([C@H]2CC[C@@H](CO)O2)c(=O)n1 [ddC, 2′,3′-Dideoxycytidine]
CC50 at 11 days ([4]; CC50, Caki-1, Galactose media): > 20 µM | CC50 at 11 days ([4]; CC50, Caki-1, Glucose media): > 20 µM | CC50 at 11 days ([5]; CC50, COLO 205, Galactose media): > 20 µM | CC50 at 11 days ([5]; CC50, COLO 205, Glucose media): > 20 µM | CC50 at 11 days ([6]; CC50, SNB-78, Galactose media): > 20 µM | CC50 at 11 days ([6]; CC50, SNB-78, Glucose media): > 20 µM | CC50 at 11 days ([7]; CC50, HepG2, Galactose media): > 20 µM | CC50 at 11 days ([7]; CC50, HepG2, Glucose media): > 20 µM | CC50 at 11 days [8]: > 250 µM | CC50 at 11 days ([9]; Galactose media): > 20 µM | CC50 at 11 days ([9]; Glucose media): > 20 µM | CC50 at 11 days ([10]; CC50, Molt-4, Galactose media): > 20 µM | CC50 at 11 days ([10]; CC50, Molt-4, Glucose media): 8.7 µM

SMILES: C[C@@]1(F)[C@H](O)[C@@H](COP(=O)(O)OP(=O)(O)OP(=O)(O)O)O[C@H]1n1ccc(=O)[nH]c1=O [triphosphate form of Sofosbuvir]
IC50 [11]: > 200 µM
